From ChEMBL document CHEMBL3621081, “Rational Development of a Potent 15-Lipoxygenase-1 Inhibitor with in Vitro and ex Vivo Anti-inflammatory Properties” (J Med Chem, 2015)
Activity calls are given as the source filed them. No cut-off for these calls is given here.

How the values were obtained:
[1] = biological target: T1, Polyunsaturated fatty acid lipoxygenase ALOX15 (Homo sapiens) (UniProt P16050); test: Inhibition of human 15-LOX1 assessed as conversion of linoleic acid to 13(S)-HpODE at 50 uM after 10 mins by UV analysis
T1 sequence (whole entry): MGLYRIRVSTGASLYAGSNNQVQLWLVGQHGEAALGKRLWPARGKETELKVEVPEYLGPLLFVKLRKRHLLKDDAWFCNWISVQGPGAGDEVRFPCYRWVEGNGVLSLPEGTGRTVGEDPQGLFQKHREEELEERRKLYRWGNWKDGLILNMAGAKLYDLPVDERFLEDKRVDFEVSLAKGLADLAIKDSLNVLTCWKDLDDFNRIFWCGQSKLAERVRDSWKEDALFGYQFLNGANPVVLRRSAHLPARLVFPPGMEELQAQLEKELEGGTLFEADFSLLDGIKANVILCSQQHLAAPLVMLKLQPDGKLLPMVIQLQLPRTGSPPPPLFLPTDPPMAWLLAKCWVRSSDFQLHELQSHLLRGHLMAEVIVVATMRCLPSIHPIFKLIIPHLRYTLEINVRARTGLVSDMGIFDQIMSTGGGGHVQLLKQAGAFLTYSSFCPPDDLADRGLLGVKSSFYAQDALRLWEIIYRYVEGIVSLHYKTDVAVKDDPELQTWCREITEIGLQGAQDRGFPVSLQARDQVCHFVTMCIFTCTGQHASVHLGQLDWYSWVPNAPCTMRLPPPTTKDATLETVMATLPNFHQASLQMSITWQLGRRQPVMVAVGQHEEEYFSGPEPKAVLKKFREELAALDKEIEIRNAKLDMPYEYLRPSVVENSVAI
Method in brief: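 Single-concentration screen at 50 μM: h-15-LOX-1 (1:640 final) in 25 mM HEPES pH 7.5 is preincubated with inhibitor for 10 min at rt. 25 µM linoleic acid final is added, and product formation is followed as the linear A234 increase. Activity is normalised to no-inhibitor (100%) and no-enzyme (0%) controls, in triplicate.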

RAW264.7 [2] = test: Cytotoxicity against mouse RAW264.7 cells assessed as cell viability at 12.5 uM by MTS assay; type: cell-based; conditions: raw264.7, 12.5 µM
Method in brief: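 RAW 264.7 macrophages are incubated with inhibitor at 0.05-100 μM, and viability is read by MTS assay. Treated wells are compared statistically with non-treated control cells.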

Lung [3] = test: Cytotoxicity against C57BL/6 mouse precision-cut lung slices assessed as viability at 500 nM by LDH release assay; type: tissue-based; conditions: 0.5 µM
Method in brief: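 Mouse lung slices are exposed to 1, 10, 100 or 500 nM inhibitor with 10 μM linoleic acid for 20 h. […] Mean ± SD of 3 independent experiments.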

RAW264.7 [4] = test: Antiinflammatory activity in mouse RAW264.7 cells assessed as effect on LPS/INFgamma-induced IL-6 gene expression at 1 to 100 nM treated 20 hrs before LPS/INFgamma stimulation measured after 4 hrs by RT-qPCR analysis; type: functional, cell-based
Method in brief: (§1)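 RAW 264.7 cells (passage 7-16, DMEM with 10% FBS) are seeded at 20,000 cells/cm2 the day before. They receive 1-500 nM inhibitor final plus 10 μM linoleic acid for 20 h, with 10 ng/ml LPS and IFNγ for the last 4 h. Cytokine mRNA is measured by RT-qPCR on 10 ng cDNA, PCR in duplicate or triplicate, as fold change versus the LPS/IFNγ/linoleic acid control. Mean ± SEM, 4-6 experiments.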

Lung [5] = test: Antiinflammatory activity in C57BL/6 mouse precision-cut lung slices assessed as increase of LPS/INFgamma-induced IL-10 gene expression at 1 to 100 nM treated 20 hrs before LPS/INFgamma stimulation measured after 4 hrs by RT-qPCR analysis relative to control; type: functional, tissue-based
Method in brief: (§2)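 Male C57bl/6 mouse lungs are agarose-filled, then cut into 250 μm slices, 3 per well, in supplemented DMEM at 37 °C and 5% CO2. Inhibitor is given at 1-500 nM final with 10 μM linoleic acid for 20 h, and LPS/IFNγ is added for the last 4 h. IL-1β, IL-6, IL-10, IL-12 and GAPDH mRNA are measured by RT-qPCR as fold change versus the LPS/IFNγ/linoleic acid control. Mean ± SEM, 4-6 independent experiments.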

Lung [6] = test: Antiinflammatory activity in C57BL/6 mouse precision-cut lung slices assessed as reduction of LPS/INFgamma-induced IL-6 gene expression at 1 to 100 nM treated 20 hrs before LPS/INFgamma stimulation measured after 4 hrs by RT-qPCR analysis relative to control; type: functional, tissue-based; method in brief: as §2
Lung [7] = test: Antiinflammatory activity in C57BL/6 mouse precision-cut lung slices assessed as reduction of LPS/INFgamma-induced IL-1beta gene expression at 1 to 100 nM treated 20 hrs before LPS/INFgamma stimulation measured after 4 hrs by RT-qPCR analysis relative to control; type: functional, tissue-based; method in brief: as §2
Lung [8] = test: Antiinflammatory activity in C57BL/6 mouse precision-cut lung slices assessed as reduction of LPS/INFgamma-induced IL-12 gene expression at 1 to 100 nM treated 20 hrs before LPS/INFgamma stimulation measured after 4 hrs by RT-qPCR analysis relative to control; type: functional, tissue-based; method in brief: as §2
RAW264.7 [9] = test: Antiinflammatory activity in mouse RAW264.7 cells assessed as effect on LPS/INFgamma-induced IL-1beta gene expression at 1 to 100 nM treated 20 hrs before LPS/INFgamma stimulation measured after 4 hrs by RT-qPCR analysis; type: functional, cell-based; method in brief: as §1
RAW264.7 [10] = test: Antiinflammatory activity in mouse RAW264.7 cells assessed as effect on LPS/INFgamma-induced IL-12 gene expression at 1 to 100 nM treated 20 hrs before LPS/INFgamma stimulation measured after 4 hrs by RT-qPCR analysis; type: functional, cell-based; method in brief: as §1

O=Cc1c(C(=O)O)[nH]c2cc(Cl)ccc12
inhibition [1]: inactive

CC(C)(C)OC(=O)n1cc(C=O)c2ccccc21
inhibition [1]: inactive

O=Cc1c[nH]c2ccccc12
inhibition [1]: inactive

CCOC(=O)c1[nH]c2cc(Cl)ccc2c1C(=O)C[C@@H](C)CCCC(C)C
Activity (RAW264.7 [2]): Non-toxic | Activity (Lung [3]): Non-toxic | Activity (RAW264.7 [4]): inactive | Activity (Lung [5]): Active | Activity (Lung [6]): Active | Activity (Lung [7]): Active | Activity (Lung [8]): inactive | Activity (RAW264.7 [9]): inactive | Activity (RAW264.7 [10]): inactive

CCOC(=O)c1c(C=O)c2ccc(Cl)cc2n1C
inhibition [1]: inactive

CC(C)(C)OC(=O)c1cc2ccc(Cl)cc2[nH]1
inhibition [1]: inactive

O=Cc1c[nH]c2cc(Cl)ccc12
inhibition [1]: inactive

O=Cc1c(Cl)[nH]c2cc(Cl)ccc12
inhibition [1]: inactive
